Hits are enriched below; roughly 2.3% of the tested compounds scored in any of these assays.
CSN inh: CSN deneddylation inhibition; actives 0.38% (n = 360,000); inhibition, % at 12.5 µM; Q92905; AID 651999; Purified CSN, SCF-Nedd8-OG deneddylation, fluorescence polarization;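 active means pattern-corrected inhibition above about 35%, with an unprinted fluorescence ratio check between 0.5 and 1.5, limit read from the data, passing the limit was not always enough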
Target sequence (Q92905 whole entry, looked up, one chain of several): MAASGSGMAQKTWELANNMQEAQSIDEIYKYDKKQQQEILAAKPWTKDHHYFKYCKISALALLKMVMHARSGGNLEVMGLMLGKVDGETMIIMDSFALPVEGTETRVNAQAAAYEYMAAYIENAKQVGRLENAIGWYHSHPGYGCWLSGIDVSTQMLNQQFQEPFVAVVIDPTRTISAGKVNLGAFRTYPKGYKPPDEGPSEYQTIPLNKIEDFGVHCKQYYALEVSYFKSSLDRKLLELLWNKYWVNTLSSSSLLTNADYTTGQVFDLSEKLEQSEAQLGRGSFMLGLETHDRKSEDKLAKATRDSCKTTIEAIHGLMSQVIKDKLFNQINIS
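Test system: purified human Csn5 enzyme expressed in HEK293T cells. Amount: 0.24 nM enzyme. Reagent: SCFSkp2-Nedd8OG substrate at 10 nM final. Schedule: 90 min incubation of compound, enzyme and substrate at room temperature. Detection: fluorescence polarization. Read-out: % inhibition of substrate cleavage by Csn5.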
Myeloid diff MLP: promotes myeloid progenitor differentiation; calls only at 10 µM; actives 1% (n = 360,000); ER-HoxA9 myeloid progenitors, lysozyme-GFP differentiation, flow cytometry;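 active means normalized GFP-positive differentiation at or above the plate's own cutoff, the solvent-only control mean plus 3 SD; inconclusive means no clear call, values can overlap the other calls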;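 further: cells exposed to compound for four days before flow analysis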
TPT1 inh: blocks Candida albicans tRNA 2'-phosphotransferase; recombinant caTPT1, FP RNA substrate dephosphorylation; inhibition, % at 5 µM; actives 0.81% (n = 300,000); AID 1962;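 active means inhibition above the mean of all tested compounds plus 3 SD, set per screening campaign, cut at about 24% in these data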
Rpn11 block: blocks the human proteasome subunit Rpn11; actives 0.59% (n = 360,000); AID 588493; human 26S proteasome, Ub4-pepOG fluorescence polarization; 20S core pre-blocked with epoxomicin; O00487; inhibition, % at 20 µM;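 active means inhibition at 20 µM, scaled to each plate's controls, above about 33%, limit read from the data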
HNF4A DNA FP: change in binding of human HNF4 alpha to DNA | P41235 | HNF4a-FITC DNA binding, fluorescence polarization, 1 h | activity change, % at 10 µM | actives 0.3% (n = 360,000); in the data active means activity change above about 30%, passing the limit was not always enough
Rpn11 confirm: Rpn11 inhibition confirmation, single concentration; shares compounds with Rpn11 block; actives 29% (n = 1,900); inhibition, % at 20 µM; AID 602318; purified human 26S proteasome, Ub4-pepOG fluorescence polarization; proteasome pretreated with epoxomicin
MMP-2 inh: blocks human MMP-2, flagging nonselective RPN11 hits; shares compounds with Rpn11 block; recombinant MMP-2, FRET peptide cleavage fluorescence; inhibition, % at 20 µM; actives 4% (n = 1,900); AID 602330;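 further: human MMP-2 activated beforehand with APMA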
Thrombin inh: blocks bovine thrombin, flagging nonselective RPN11 hits. AID 602333. actives 13% (n = 1,900). shares compounds with Rpn11 block. inhibition, % at 20 µM. bovine thrombin cleavage of Ub4-pepOG, fluorescence polarization;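 active means mean inhibition at least 40% at 20 µM, or signal 3 deviations below plate average, so some actives read negative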
Hits are given with their value; - = inactive; ? = inconclusive; . = not tested or not shown; + = active, no number. Unless noted, no stated cut-off is given here; in the data, active means inhibition above about 40%; inactive means the rest.

SMILES	CSN inh	Myeloid diff MLP	TPT1 inh	Rpn11 block	HNF4A DNA FP	Rpn11 confirm	MMP-2 inh	Thrombin inh
Cc1cccc(NC(=O)c2cc(Cl)ccc2[N+](=O)[O-])c1	-	-	-	73	-	-	-	-
COC(=O)c1ccc(CNC(=O)c2ccccc2C(=O)NCC2(CBr)OCCO2)cc1	-	-	.	-	-	.	.	.
Cc1cc(C)c2c(=O)[nH]c(=O)n(Cc3ccccc3)c2n1	-	-	-	80	-	95	-	50
O=C(NCCCNc1ccc(C(F)(F)F)cc1[N+](=O)[O-])c1ccc(F)cc1	-	-	-	-	-	.	.	.
CCN(Cc1ccccc1)C(=O)Cn1c(=O)n(CC(=O)N2CCCCC2)c(=O)c2sccc21	-	-	-	-	-	.	.	.
O=C(O)c1ccc(COc2ccccc2/C=C2/NC(=O)N(c3cccc(Cl)c3)C2=O)cc1	45	-	-	56	-	56	-	-
Nc1ncnc2c1ncn2[C@@H]1O[C@H](CNC(=O)[C@@H](N)Cc2ccc(C(=O)c3ccccc3)cc2)[C@@H](O)[C@H]1O	-	-	.	-	-	.	.	.
O=C(N/C(=N\O)c1ccccc1)Nc1ccc(Cl)cc1	-	-	-	37	-	-	-	-
CNc1nc(-c2ccccc2)c2sccc2n1	-	-	.	-	-	.	.	.
O=C(O)CCc1ccc(-c2ccccc2)n1CC1CCCO1 (stereo not drawn)	-	-	-	55	-	-	-	-
Clc1ccc(OCc2nn3c(-c4ccco4)nnc3s2)c(Cl)c1	-	-	-	90	-	-	-	-
COc1cc(/C=C2/SC(=NCc3ccccc3)N(Cc3ccccc3)C2=O)ccc1O	-	-	-	-	-	.	.	.
COc1cccc(C(=O)N2CCC[C@@H]2C(=O)N2CCC[C@H]2C(=O)NCc2ccncc2)c1	-	-	.	.	-	.	.	.
Cc1ccc(C(=O)NCCCNc2ccc(C(F)(F)F)cc2[N+](=O)[O-])cc1	-	-	-	41	-	-	-	-
CCCC1(CCC)NC(=O)N(CC(=O)Nc2ccc3c(c2)OCCO3)C1=O	-	-	.	-	-	.	.	.
COc1cc(OC)cc(-c2c(C#Cc3ccsc3)c3cc(-c4ccc(C(N)=O)cc4)ccc3n2C)c1	-	-	.	48	-	-	-	-
CCCCON1C(=O)c2cccc3cccc(c23)C1=O	-	-	-	-	-	.	.	.
CSCC[C@@H](CO)NC(=O)[C@H]1O[C@@H](n2ccc(N)nc2=O)[C@H](O)[C@@H]1O	-	-	.	-	-	.	.	.
COc1ccc(Cc2c(-c3ccc(C)cc3)nc3ccc(Cl)cn23)c(C)c1	-	-	.	44	-	52	-	-
CSc1ccc(/C=N/NC(=O)c2ccc(C)c(C)c2)cc1	-	-	-	61	-	-	-	-
O=C(COc1ccc2c(-c3ccccc3)cc(=O)oc2c1)N1C[C@H]2C[C@@H](C1)c1cccc(=O)n1C2	-	-	.	-	-	.	.	.
Nc1nc(SCc2ccc(Cl)cc2Cl)nc2nc3c(cc12)CCCC3	-	-	-	42	-	46	-	-
Cc1cc(F)ccc1C(O)c1ncc(-c2cccc3ccccc23)[nH]1 (stereo not drawn)	-	-	.	-	-	.	.	.
Cc1cc(NC(=O)CCC(=O)N(c2ccccc2)C(C(=O)NCC2CCCO2)c2cccnc2)no1 (stereo not drawn)	-	-	-	54	-	-	-	-
O=S(=O)(c1ccc(Cl)cc1)N1CCc2ccccc21	54	-	-	42	93	147	-	132
COc1ccc2cc(C(=O)Nc3ccc(Cl)cc3)sc(=O)c2c1OC	-	-	-	188	-	-	-	-
Cc1ccc(NC(=O)CN2C(=O)N/C(=C\c3ccco3)C2=O)cc1	-	-	.	46	-	-	-	-
CCOC(=O)c1c(NC(=O)CSc2nnnn2CC)sc(C)c1C	-	-	-	-	-	.	.	.
O=C(c1ccco1)N1CCN(C(=O)c2cn(-c3ccccc3)nc2-c2ccc(F)cc2)CC1	-	-	.	-	-	.	.	.

Source: PubChem (several laboratories)
